Laboratory results reported in PubChem BioAssay AID624466 (The Scripps Research Institute Molecular Screening Center, 2012).
Out of some 360,000 compounds screened, about 5,400 (1.5%) were called active. Many of the other results were omitted from the sample, so actives are more common in it than they were. Unmarked numbers belong to inactive results.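 Rule for the calls: active = inhibition above a per-plate cutoff, the mean inhibition of test compounds on that plate plus 3 SD (cut at about 49% in these data); inactive = the rest.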

The compounds below were run against Trace amine-associated receptor 1 (Homo sapiens) (UniProt Q96RJ0) (assay: blockers of beta-PEA-driven TAAR1 calcium signal – Fluo-8 calcium fluorescence, CHO RD-HGA16 cells, primary screen (AID 624466;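 note: 0% = DMSO plus EC80 beta-PEA response and 100% = DMSO alone without agonist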)). Conditions: CHO RD-HGA16 TAAR1, Fluo-8 calcium fluorescence, antagonist; at 3 µM; hits give high values.
Chain of Trace amine-associated receptor 1 (Homo sapiens) (Q96RJ0 whole entry, looked up): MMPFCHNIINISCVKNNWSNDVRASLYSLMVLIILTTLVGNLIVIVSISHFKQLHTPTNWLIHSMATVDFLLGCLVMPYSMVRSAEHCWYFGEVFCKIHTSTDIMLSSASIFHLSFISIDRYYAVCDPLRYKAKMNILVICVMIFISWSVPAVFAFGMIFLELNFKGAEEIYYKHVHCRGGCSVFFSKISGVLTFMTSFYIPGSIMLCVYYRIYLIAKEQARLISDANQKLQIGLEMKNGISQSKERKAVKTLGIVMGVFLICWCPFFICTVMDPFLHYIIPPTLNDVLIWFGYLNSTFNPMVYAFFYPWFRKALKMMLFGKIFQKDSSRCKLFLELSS
In short: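 System: CHO RD-HGA16 cells bearing hTAAR1. Reagent: EC80 β-phenethylamine stimulus. Schedule: seeding 17-24 h prior, 75-min 37 °C, 30-min RT dye loading. Signal: Fluo-8 intracellular calcium dye fluorescence, real-time kinetic reads. Read-out: % inhibition from peak post-agonist over basal fluorescence ratio. Benchmarks: vehicle wells and EC80 agonist wells. Replicates: n of 1.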

Row | SMILES | inhibition
1 | O=S1(=O)c2c(cccc2N2CCCCC2)O[C@H](COCc2ccccc2)CN1C1CC1 | 51.8% (active)
2 | COc1cc(OC)c(N2CC(C(=O)Nc3cc(Cl)ccc3N3CCOCC3)CC2=O)cc1Cl (centres undefined) | 6.19%
3 | CC(C)CCNc1nc(N2CCCC2)c2c(c1C#N)CCN(C)C2 | -24.7%
4 | CCc1ccc(C2=CC(=O)CC(C)(C)C2=O)cc1 | -8.28%
5 | CSc1ccc(S(=O)(=O)N2CCC(C(=O)NCc3ccncc3)CC2)cc1 | -9.01%
6 | Cc1ccc(C)c(-c2nnc(NC(=O)CS(=O)(=O)c3ccccc3)o2)c1 | -13.2%
7 | CCOc1cc(C(=O)N2CCc3cc(OC)c(OC)cc3C2)ccc1OC(F)F | -21.9%
8 | O=C(Nc1ccc(N2CCN(C(=O)C3CC3)CC2)cc1)c1cccs1 | 16.4%
9 | CCCC(C)NC(=O)C1CCN(C(=O)C2CC(=O)N(c3ccc(C)cc3)C2)CC1 (centres undefined) | 3.73%
10 | CC(C)N(C)C(=O)CCc1nnc(CCc2c[nH]c3ccccc23)o1 | -0.9%
11 | CCOC(=O)c1cc2c(ccn2C)n1CC(=O)N1CCC(C)CC1 | -7.37%
12 | COC(=O)Cc1nnn2c1[C@H](C)[C@@H](OC)c1cc(Br)ccc1-2 | 1.99%
13 | Cc1cc(/C=N/NC(=O)CC2(C)OCCO2)c(C)n1-c1ccc(Cl)c(Cl)c1 | -4.93%
14 | O=C(C1=C[C@H](c2coc3ccccc3c2=O)C[C@H](OCc2ccc(CO)cc2)O1)N1CCOCC1 | 17.7%
15 | Cc1ccc(CNC(=O)c2cccnc2Cl)cc1 | 0.77%
16 | COc1cccc(NC(=O)COC(=O)/C=C/c2ccco2)c1 | -14.3%
17 | CCOc1ccc(NC(=O)Nc2ccc(N(C)C(C)=O)cc2)cc1 | 51.5% (active)
18 | CC(=O)Nc1ccc(NC(=O)CS(=O)(=O)c2cn(CC(=O)N3CCCCC3)c3ccccc23)cc1 | -35.2%
19 | COC(=O)C1=C(C)N(Cc2ccc(F)cc2)C(=S)NC1c1cccc(Cl)c1 (centres undefined) | 64.3% (active)
20 | CSc1ncc(C(=O)Nc2ccc(C)cc2C)c(C)n1 | -0.22%
21 | COc1ccc(S(=O)(=O)N2CCCCCC2)cc1C(=O)N(C)Cc1cccc(OC)c1OC | 3.09%
22 | O=C(COc1ccc(Cl)cc1)NCCSc1ccccc1 | 0.81%
23 | CC(=O)c1ccc(S(=O)(=O)NCC2CCN(C(=O)C(=O)c3cccs3)CC2)cc1 | -6.62%

Row | SMILES | inhibition
24 | COc1ccc(S(=O)(=O)N2CCC(C(=O)NCCC(=O)NCc3cccc(OC)c3)CC2)cc1 | -10.5%
25 | O=C(C1=C[C@H](C2CC2)C[C@H](OCc2ccc(CO)cc2)O1)N1CCN(Cc2ccccc2)CC1 | 1.78%
26 | CCCCC[C@H](C)N1C[C@@H](COCc2ccccc2)Oc2cc(N3CCC[C@@H]3CO)ccc2S1(=O)=O | -12.8%
27 | COc1ccc(S(=O)(=O)N2CCOC2CNC(=O)C(=O)NCc2ccncc2)cc1C (centres undefined) | -15.9%
28 | C=CC[C@H](CC(=O)N(CCO)Cc1ccccc1)C(=O)N[C@@H](COC(=O)[C@@H](CC=C)Cc1ccc(F)cc1)Cc1ccccc1 | 61.4% (active)
29 | O=C(N/N=C/c1ccccc1O)/C(=C/c1ccccc1)CCO | 12.2%
30 | COC(=O)C(C)N(C#N)c1nc(C)nc(C)n1 (centres undefined) | -2.26%
31 | CCOc1cccc(OCCCOc2cccc3cccnc23)c1 | -11%
32 | COc1ccc(NC(=O)C2=CC(c3ccc(OC)c(OC)c3)=NS(=O)(=O)N2C)cc1 | 52.3% (active)
33 | C=CCc1cc(S(=O)(=O)c2ccc(O)c(CC=C)c2)ccc1O | 56.9% (active)
34 | Cc1ccc(OCCC(=O)OCC(=O)N2c3ccccc3NC(=O)C2(C)C)cc1 | 50.6% (active)
35 | CN1CCN(CCC(=O)N/N=C/C=C2\N(C)c3ccccc3C2(C)C)CC1 | 28.4%
36 | NC(=O)c1oc2ccccc2c1NC(=O)CS(=O)(=O)c1ccccc1 | -13.1%
37 | COc1ccc(S(=O)(=O)N2CCCC(C(=O)Nc3ccc(NC(=O)c4ccccn4)cc3)C2)cc1 (centres undefined) | 63% (active)
38 | OC(c1cc(Cl)cc(Cl)c1)c1ncc(-c2ccccc2C(F)(F)F)[nH]1 (centres undefined) | 11.8%
39 | OC(CN=c1sc2ccccc2n1CC(O)COc1ccccc1)COc1ccccc1 (centres undefined) | 67.2% (active)
40 | COC(=O)N1Cc2ccnnc2CC1c1ccccc1Br (centres undefined) | -6.91%
41 | O=C(C(=O)N1CCC(c2ccccc2)CC1)c1ccccc1 | -1.49%
42 | CCc1c(-c2ccc(F)cc2)ncn1Cc1cccc(-c2ccccc2)c1 | 34.5%
43 | C[C@H]1[C@H](c2ccccc2)Oc2cc(Br)ccc2S(=O)(=O)N1Cc1cccc(F)c1 | 0.32%
44 | CCCNC(=O)c1cc2c(c(-c3cccc(-c4ccc(C#N)cc4)c3)n1)[C@@H](CCO)N(C(=O)CC)C2 | -3.02%
45 | Cc1cc(Br)ccc1NC(=O)c1sc2ncn(CC(=O)N3CCN(c4ccccn4)CC3)c(=O)c2c1C | 12%
46 | CCOC(=O)C1CCN(C(=O)C2(NC(=O)Nc3cccc(F)c3)CCCCC2)CC1 | -26.8%

Row | SMILES | inhibition
47 | CSCCC(NC(=O)COc1ccccc1)C(=O)OCCOc1ccc(Br)cc1 (centres undefined) | 55.7% (active)
48 | Cc1c(C(=O)Nc2ccccc2Cl)oc2ccc(S(=O)(=O)N3CCC4(CC3)OCCO4)cc12 | 46.8%
49 | O=C(NCc1ccccc1)C1c2ccccc2OCC(=O)N1CCCN1CCOCC1 (centres undefined) | -17.4%
50 | COc1cccc(NC(=O)N(C)C[C@@H]2OCc3cn(nn3)CCCC(=O)N([C@@H](C)CO)C[C@H]2C)c1 | -3.32%
51 | CC(C)c1ccc(OCC(O)Cn2cnc3ccccc32)cc1 (centres undefined) | -0.64%
52 | O=C(Nc1ccc2ccccc2c1)/C(=C\c1ccc2c(c1)OCO2)NC(=O)c1ccco1 | 12.7%
53 | S=C(NCc1ccco1)Nc1ccc2c(c1)OCCO2 | -13.5%
54 | CC(C)C[C@@H]1COc2cc(N3CCC[C@@H]3CO)ccc2S(=O)(=O)N1 | -24.6%
55 | C=CCN1C(=O)C2(OCCCO2)c2cccc(Cl)c21 | 3.13%
56 | CSc1ncnc2c1ncn2CCCNCC1CCCCC1 | -17.2%
57 | CC[C@@H]1CC2=C(C(=O)OC(C)(C)O2)[C@@H](CC)O1 | 7.78%
58 | O=C1CCC/C=C/C[C@@H](CC(=O)N(CCO)Cc2ccccc2)C(=O)NC[C@H](c2ccccc2)O1 | -5.27%
59 | O=C(O)c1ccccc1-c1ccccc1C(=O)Nc1nccs1 | -18.3%
60 | O=C(O)/C=C\C(=O)Nc1ccc(OCc2ccccc2)cc1 | 4.01%
61 | CCOC(=O)C1CCCN(C(=O)c2cccc(S(=O)(=O)N3CCOCC3)c2)C1 (centres undefined) | -16.4%
62 | Cc1c(C(=O)NCc2ccccc2)cnn1-c1ccccc1 | -4.01%
63 | Cc1ccc(NC(=O)CN(C)C(=O)Cn2nnc(-c3ccccc3)n2)cc1 | -1.85%
64 | COc1ccc(-c2nn(-c3ccccc3)cc2C(=O)Nc2nccs2)cc1OC | 71.3% (active)
65 | CSc1ccccc1C(=O)NCc1ccccc1 | 3.42%
66 | COc1ccc(NC(=O)C(c2ccncc2)n2c(=O)c(-c3cc4ccccc4[nH]3)nc3ccccc32)cc1 (centres undefined) | -5.75%
67 | Cc1nc2c(OCc3ccc(Cl)cc3Cl)cccn2c1N(C)CC1CC1 | 16.7%
68 | O=C(NCCCN1CCOCC1)c1cn(-c2ccccc2)nc1-c1ccc(F)cc1 | 3.41%
69 | C=CCC[C@H](Cc1ccc(F)cc1)C(=O)OC[C@H](C)NC(=O)[C@H](CC=C)CC(=O)N(CCO)Cc1ccccc1 | 55.4% (active)

Row | SMILES | inhibition
70 | CC(C)Nc1ncnc2c1nnn2Cc1ccccc1 | -8.98%
71 | COc1ccc(-c2cc(C(=O)Nc3ccccc3O)c3ccccc3n2)cc1 | 86.9% (active)
72 | CCCCn1c(SCC(=O)N2CCCC2=O)nc2cc(S(N)(=O)=O)ccc21 | -16.1%
73 | C[C@H](O)[C@@H]1C(=O)N2CCc3c([nH]c4ccccc34)[C@@H]2C[C@@H]1N(C)C(=O)Nc1ccc(F)cc1 | -21.1%
74 | CCCCC(O)C1=C[N+](=O)CC=C1 (centres undefined) | 0.52%
75 | CC(C)C[C@@H]1Cc2[nH][nH]c(=O)c2[C@H](CCc2ccccc2)O1 | -21.2%
76 | Cc1ccc(Sc2ccc(NC(=O)c3ccc(F)cc3)cc2C#N)cc1 | 47.8%
77 | O=C(C1CCCN(S(=O)(=O)c2ccccc2)C1)N1CCN(c2ccc(F)cc2)CC1 (centres undefined) | -6.96%
78 | COc1cccc(/C=C(/CC(=O)Nc2ccc(N3CCOCC3)cc2)c2nc3ccccc3s2)c1 | -10.9%
79 | Clc1cccc2c1C1CC2CCN1Cc1ccccc1 (centres undefined) | -3.53%
80 | OC(COc1ccccc1)CN1CCN(c2cccc(Cl)c2)CC1 (centres undefined) | -33.9%
81 | COc1cc(/C=C2/C(=O)ON=C2C)ccc1OCc1ccccc1F | 51.4% (active)
82 | O=C(Cc1ccc(Cl)cc1)NC(=S)Nc1ccccc1O | 104% (active)
83 | Cc1c(CNCCc2ccccc2)c(C(=O)O)c(C)n1-c1ccccc1 | 65.9% (active)
84 | CCCCCn1nnnc1-c1nc2cc3ccccc3cc2[nH]c1=O | 21.1%
85 | COC(=O)[C@]1(C)N[C@H](c2ccc(-c3ccc(Cl)c(Cl)c3)cc2)[C@@H]2C(=O)N(C)C(=O)[C@@H]21 | 20.9%
86 | CCCNC(=O)C1CC(=O)N(c2ccc(OCC(=O)Nc3cccc(C)c3C)cc2)C1 (centres undefined) | -17.9%
87 | S=C(NCCCc1cnc[nH]1)NCCCN(Cc1ccc(Cl)c(Cl)c1)c1ccc(Br)cn1 | 51.9% (active)
88 | Cc1nc(N2CCN(c3ccccn3)CC2)c2c(C)c(C(=O)Nc3ccc(F)c(Cl)c3)sc2n1 | -1.25%
89 | O=C(O)c1ccc(NC(=O)c2ccc(COc3ccc(Cl)cc3)o2)cc1 | 34.7%
